How the values were obtained:
Format in all cases: functional
[1] = tested on: T47D; assay: Cytotoxicity against human T47D cells after 48 hrs by SRB assay
How it was run: (§1)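 NCI 60-line five-dose screen: cells plated, held 24 h at 37 °C, 5% CO₂ before treatment, with a TCA-fixed time-zero plate. Five final concentrations (0.01–100 µM, 10-fold dilutions) for 48 h. Cells fixed with cold TCA (10% final) and stained with 0.4% SRB in 1% acetic acid. Dye dissolved in 10 mM Tris and read at 515 nm. GI₅₀, TGI and LC₅₀ taken from percent-growth curves.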

[2] = tested on: MDA-MB-435; assay: Cytotoxicity against human MDA-MB-435 cells after 48 hrs by SRB assay; conditions: MDA-MB-435, 48 h
How it was run: (§2)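 NCI 60-line five-dose screen. Cells were preincubated 24 h at 37 °C under 5% CO2 and 100% humidity, and time-zero plates were TCA-fixed when compound was added. Five 10-fold concentrations (0.01–100) were tested for 48 h. Cells were fixed with cold TCA (final 10%, 60 min, 4 °C), stained with 0.4% SRB for 10 min, and read at 515 nm. GI50, TGI and LC50 came from growth-percentage formulas, with out-of-range values given as > or <.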

[3] = tested on: OVCAR-5; assay: Cytotoxicity against human OVCAR5 cells after 48 hrs by SRB assay; conditions: OVCAR-5, 48 h; how it was run: as §2
[4] = tested on: HCC 2998; assay: Cytotoxicity against human HCC2998 cells after 48 hrs by SRB assay; conditions: HCC 2998, 48 h; how it was run: as §2
[5] = tested on: OVCAR-8; assay: Cytotoxicity against human OVCAR8 cells after 48 hrs by SRB assay; conditions: OVCAR-8, 48 h; how it was run: as §2
[6] = tested on: COLO 205; assay: Cytotoxicity against human COLO205 cells after 48 hrs by SRB assay; conditions: COLO 205, 48 h; how it was run: as §2
[7] = tested on: KM12; assay: Cytotoxicity against human KM12 cells after 48 hrs by SRB assay; conditions: KM12, 48 h; how it was run: as §2
[8] = tested on: PC-3; assay: Cytotoxicity against human PC3 cells after 48 hrs by SRB assay; conditions: PC-3, 48 h; how it was run: as §2
[9] = tested on: SK-OV-3; assay: Cytotoxicity against human SKOV3 cells after 48 hrs by SRB assay; conditions: SK-OV-3, 48 h; how it was run: as §1
[10] = tested on: SF-295; assay: Cytotoxicity against human SF295 cells after 48 hrs by SRB assay; conditions: SF-295, 48 h; how it was run: as §2
[11] = tested on: IGROV-1; assay: Cytotoxicity against human IGROV1 cells after 48 hrs by SRB assay; conditions: IGROV-1, 48 h; how it was run: as §2
[12] = tested on: NCI-H460; assay: Cytotoxicity against human NCI-H460 cells after 48 hrs by SRB assay; conditions: NCI-H460, 48 h; how it was run: as §2
[13] = tested on: HOP-62; assay: Cytotoxicity against human HOP62 cells after 48 hrs by SRB assay; conditions: HOP-62, 48 h; how it was run: as §2
[14] = tested on: HCT-15; assay: Cytotoxicity against human HCT15 cells after 48 hrs by SRB assay; conditions: HCT-15, 48 h; how it was run: as §2
[15] = tested on: IGROV-1; assay: Growth inhibition of human IGROV1 cells at 10 uM after 48 hrs by SRB assay relative to control; conditions: IGROV-1, 48 h, read-out: GI
How it was run: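 NCI single-dose primary screen: compound added at 1 × 10⁻⁵ M, cultures incubated 48 h. Protein stained with sulforhodamine B. Result given as percent growth of treated cells relative to untreated controls, where negative values mean cell kill.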

[16] = tested on: SK-MEL-5; assay: Cytotoxicity against human SK-MEL-5 cells after 48 hrs by SRB assay; conditions: SK-MEL-5, 48 h; how it was run: as §2
[17] = tested on: NCI-H522; assay: Cytotoxicity against human NCI-H522 cells after 48 hrs by SRB assay; conditions: NCI-H522, 48 h; how it was run: as §2
[18] = tested on: SF-268; assay: Cytotoxicity against human SF268 cells after 48 hrs by SRB assay; conditions: SF-268, 48 h; how it was run: as §2
[19] = read-out: LC50 (the source's name)
[20] = read-out: pLC50 (the source's name) (converted)

Structure (SMILES): O=C(CCc1nnc2sc(-c3ccc(Cl)cc3Cl)nn12)c1nc2ccccc2[nH]1
- GI50 ([1]; read-out: GI50): 753 nM
- LC50 (concentration giving 50% net cell kill) ([1]; read-out: LC50): 7060 nM
- TGI ([1]; read-out: TGI): 2510 nM
- GI50 ([1]; read-out: pGI50 (converted)): 759 nM
- LC50 (concentration giving 50% net cell kill) ([1]; read-out: pLC50 (converted)): 7080 nM
- TGI ([1]; read-out: pTGI (converted)): 2510 nM
- GI50 ([2]; read-out: GI50): 265 nM
- TGI ([2]; read-out: TGI): 842 nM
- GI50 ([2]; read-out: pGI50 (converted)): 263 nM
- TGI ([2]; read-out: pTGI (converted)): 851 nM
- GI50 ([3]; read-out: GI50): 1880 nM
- CC50 [3, 19]: 8390 nM
- TGI ([3]; read-out: TGI): 3980 nM
- GI50 ([3]; read-out: pGI50 (converted)): 1910 nM
- CC50 [3, 20]: 8320 nM
- TGI ([3]; read-out: pTGI (converted)): 3980 nM
- GI50 ([4]; read-out: GI50): 1630 nM
- CC50 [4, 19]: 6290 nM
- TGI ([4]; read-out: TGI): 3200 nM
- GI50 ([4]; read-out: pGI50 (converted)): 1620 nM
- CC50 [4, 20]: 6310 nM
- TGI ([4]; read-out: pTGI (converted)): 3160 nM
- GI50 ([5]; read-out: GI50): 2580 nM
- LC50 (lethal concentration 50%) ([5]; read-out: LC50): > 100000 nM
- TGI ([5]; read-out: TGI): > 100000 nM
- GI50 ([5]; read-out: pGI50 (converted)): 2570 nM
- LC50 (lethal concentration 50%) ([5]; read-out: pLC50 (converted)): > 100000 nM
- TGI ([5]; read-out: pTGI): > 100000 nM
- GI50 ([6]; read-out: GI50): 767 nM
- CC50 [6, 19]: 5500 nM
- TGI ([6]; read-out: TGI): 2210 nM
- GI50 ([6]; read-out: pGI50 (converted)): 759 nM
- CC50 [6, 20]: 5500 nM
- TGI ([6]; read-out: pTGI (converted)): 2190 nM
- GI50 ([7]; read-out: GI50): 1160 nM
- CC50 [7, 19]: 7700 nM
- TGI ([7]; read-out: TGI): 2990 nM
- GI50 ([7]; read-out: pGI50 (converted)): 1150 nM
- CC50 [7, 20]: 7760 nM
- TGI ([7]; read-out: pTGI (converted)): 3020 nM
- GI50 ([8]; read-out: GI50): 695 nM
- LC50 (concentration killing 50% of cells) ([8]; read-out: LC50): > 100000 nM
- TGI ([8]; read-out: TGI): 3900 nM
- GI50 ([8]; read-out: pGI50 (converted)): 692 nM
- LC50 (concentration killing 50% of cells) ([8]; read-out: pLC50 (converted)): > 100000 nM
- TGI ([8]; read-out: pTGI (converted)): 3890 nM
- GI50 ([9]; read-out: GI50): 1860 nM
- LC50 ([9]; read-out: LC50): 7280 nM
- TGI ([9]; read-out: TGI): 3680 nM
- GI50 ([9]; read-out: pGI50 (converted)): 1860 nM
- LC50 ([9]; read-out: pLC50 (converted)): 7240 nM
- TGI ([9]; read-out: pTGI (converted)): 3720 nM
- GI50 ([10]; read-out: GI50): 1030 nM
- TGI ([10]; read-out: TGI): 2730 nM
- GI50 ([10]; read-out: pGI50 (converted)): 1020 nM
- TGI ([10]; read-out: pTGI (converted)): 2750 nM
- GI50 ([11]; read-out: GI50): 1310 nM
- TGI ([11]; read-out: TGI): 3510 nM
- GI50 ([11]; read-out: pGI50 (converted)): 1320 nM
- TGI ([11]; read-out: pTGI (converted)): 3470 nM
- GI50 ([12]; read-out: GI50): 766 nM
- CC50 [12, 19]: 5210 nM
- TGI ([12]; read-out: TGI): 2170 nM
- GI50 ([12]; read-out: pGI50 (converted)): 759 nM
- CC50 [12, 20]: 5250 nM
- TGI ([12]; read-out: pTGI (converted)): 2190 nM
- GI50 ([13]; read-out: GI50): 576 nM
- CC50 [13, 19]: 6160 nM
- TGI ([13]; read-out: TGI): 2120 nM
- GI50 ([13]; read-out: pGI50 (converted)): 575 nM
- CC50 [13, 20]: 6170 nM
- TGI ([13]; read-out: pTGI (converted)): 2140 nM
- GI50 ([14]; read-out: GI50): 489 nM
- TGI ([14]; read-out: TGI): 2210 nM
- GI50 ([14]; read-out: pGI50 (converted)): 490 nM
- TGI ([14]; read-out: pTGI (converted)): 2240 nM
- inhibition of growth at 10 µM [15]: ≤ 32%
- GI50 ([16]; read-out: GI50): 1390 nM
- CC50 [16, 19]: 5190 nM
- TGI ([16]; read-out: TGI): 2690 nM
- GI50 ([16]; read-out: pGI50 (converted)): 1380 nM
- CC50 [16, 20]: 5250 nM
- TGI ([16]; read-out: pTGI (converted)): 2690 nM
- GI50 ([17]; read-out: GI50): 1280 nM
- CC50 [17, 19]: 6820 nM
- TGI ([17]; read-out: TGI): 2960 nM
- GI50 ([17]; read-out: pGI50 (converted)): 1290 nM
- CC50 [17, 20]: 6760 nM
- TGI ([17]; read-out: pTGI (converted)): 2950 nM
- GI50 ([18]; read-out: GI50): 740 nM
- CC50 [18, 19]: 5150 nM
- TGI ([18]; read-out: TGI): 2140 nM
- GI50 ([18]; read-out: pGI50 (converted)): 741 nM
- CC50 [18, 20]: 5130 nM
- TGI ([18]; read-out: pTGI (converted)): 2140 nM

— ChEMBL document CHEMBL2331220, “Benzimidazole clubbed with triazolo-thiadiazoles and triazolo-thiadiazines: new anticancer agents” (2013)
